Measured values as given in ChEMBL document CHEMBL1158415, “Synthesis, antimicrobial activity and QSAR studies of new 2,3-disubstituted-3,3a,4,5,6,7-hexahydro-2H-indazoles” (Bioorg Med Chem Lett, 2009).

How the values were obtained:
[1] = test system: Pseudomonas aeruginosa; test: Antibacterial activity against Pseudomonas aeruginosa after 24 hrs by tube dilution method; type: functional
In short: (§1)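 Tube dilution in double strength nutrient broth-IP, done in duplicate. Test solution in DMSO (10 µg/mL) is serially diluted twofold into medium to give 5, 2.5, 1.25, 0.625 and 0.312 µg/mL. Each tube gets 0.1 mL of microbial suspension in saline, then is incubated at 37 °C for 24 h. MIC is the lowest concentration with no visible turbidity, refined by testing intermediate concentrations. Ciprofloxacin is the reference.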

[2] = test system: Staphylococcus aureus; test: Antibacterial activity against Staphylococcus aureus after 24 hrs by tube dilution method; type: functional; in short: as §1
[3] = test system: Candida albicans; test: Antifungal activity against Candida albicans after 48 hrs by tube dilution method; type: functional
In short: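 Tube dilution in Sabouraud dextrose broth, done in duplicate. DMSO test solution (10 µg/mL) is serially diluted to give 5 down to 0.312 µg/mL. Each tube gets 0.1 mL of yeast suspension in saline, then is incubated at 37 °C for 48 h. MIC is the lowest concentration preventing turbidity, refined with intermediate concentrations. Fluconazole is the reference.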

[4] = test system: Escherichia coli; test: Antibacterial activity against Escherichia coli after 24 hrs by tube dilution method; type: functional; in short: as §1
[5] = Octanol-water partition coefficient, log P of the compound; type: physicochemical
[6] = test system: Bacillus subtilis; test: Antibacterial activity against Bacillus subtilis after 24 hrs by tube dilution method; type: functional; in short: as §1
[7] = test system: Aspergillus niger; test: Antifungal activity against Aspergillus niger after 7 days by tube dilution method; type: functional
In short: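 Tube dilution in Sabouraud dextrose broth, done in duplicate. DMSO test solution (10 µg/mL) is serially diluted to give 5, 2.5, 1.25, 0.625 and 0.312 µg/mL. Each tube gets 0.1 mL of spore/microbial suspension in saline, then is incubated at 25 °C for 7 d. MIC is read visually as the lowest concentration without turbidity, refined with intermediate concentrations. Fluconazole is the reference.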

Compound | -logMIC [1] | -logMIC [2] | -logMIC [3] | -logMIC [4] | logP [5] | -logMIC [6] | -logMIC [7]
COc1ccc(C2C3CCCCC3=NN2S(=O)(=O)c2ccccc2)cc1 (stereo not drawn) | 2.61 | 2.57 | 2.61 | 2.57 | 4.6 | 2.47 | 2.57
Clc1ccc(C2NN=C3CCCCC32)cc1 (stereo not drawn) | 2.19 | 2.07 | 2.27 | 2.19 | 4.4 | 2.07 | 2.27
Cc1ccc(S(=O)(=O)N2N=C3CCCCC3C2c2ccc(Cl)cc2)cc1 (stereo not drawn) | 2.64 | 2.49 | 2.59 | 2.59 | 5.8 | 2.64 | 2.64
O=S(=O)(c1ccc(Cl)cc1)N1N=C2CCCCC2C1c1ccc(F)cc1 (stereo not drawn) | 2.79 | 2.64 | 2.59 | 2.75 | 5.1 | 2.69 | 2.64
Cc1ccc(S(=O)(=O)N2N=C3CCCCC3C2c2ccc(F)cc2)cc1 (stereo not drawn) | 2.67 | 2.47 | 2.57 | 2.62 | 5.4 | 2.62 | 2.67
O=S(=O)(c1cccc2ccccc12)N1N=C2CCCCC2C1c1ccc(F)cc1 (stereo not drawn) | 2.77 | 2.61 | 2.61 | 2.71 | 6 | 2.66 | 2.66
O=[N+]([O-])c1ccc(S(=O)(=O)N2N=C3CCCCC3C2c2ccc(Cl)cc2)cc1 (stereo not drawn) | 2.78 | 2.67 | 2.82 | 2.67 | 5.3 | 2.72 | 2.82
O=S(=O)(c1ccc(Cl)cc1)N1N=C2CCCCC2C1c1ccc(Cl)cc1 (stereo not drawn) | 2.77 | 2.61 | 2.77 | 2.66 | 5.9 | 2.71 | 2.71
COc1ccc(C2C3CCCCC3=NN2S(=O)(=O)c2ccc(C)cc2)cc1 (stereo not drawn) | 2.58 | 2.49 | 2.63 | 2.58 | 5.1 | 2.63 | 2.68
CS(=O)(=O)N1N=C2CCCCC2C1c1ccc(F)cc1 (stereo not drawn) | 2.52 | 2.37 | 2.47 | 2.47 | 3.3 | 2.57 | 2.57
CS(=O)(=O)N1N=C2CCCCC2C1c1ccc(Cl)cc1 (stereo not drawn) | 2.5 | 2.4 | 2.59 | 2.4 | 3.7 | 2.54 | 2.5
COc1ccc(C2C3CCCCC3=NN2S(=O)(=O)c2ccc(Cl)cc2)cc1 (stereo not drawn) | 2.7 | 2.61 | 2.61 | 2.65 | 4.3 | 2.65 | 2.65
O=S(=O)(c1cccc2ccccc12)N1N=C2CCCCC2C1c1ccc(Cl)cc1 (stereo not drawn) | 2.67 | 2.53 | 2.73 | 2.63 | 6.4 | 2.67 | 2.67
COc1ccc(C2C3CCCCC3=NN2S(C)(=O)=O)cc1 (stereo not drawn) | 2.49 | 2.31 | 2.59 | 2.39 | 2.9 | 2.53 | 2.53
COc1ccc(C2C3CCCCC3=NN2S(=O)(=O)c2cccc3ccccc23)cc1 (stereo not drawn) | 2.67 | 2.53 | 2.62 | 2.62 | 5.6 | 2.62 | 2.62
O=[N+]([O-])c1ccc(S(=O)(=O)N2N=C3CCCCC3C2c2ccc(F)cc2)cc1 (stereo not drawn) | 2.81 | 2.7 | 2.65 | 2.76 | 4.9 | 2.76 | 2.76
COc1ccc(C2NN=C3CCCCC32)cc1 (stereo not drawn) | 2.19 | 2.01 | 2.19 | 2.06 | 3.6 | 2.01 | 2.19
COc1ccc(C2C3CCCCC3=NN2S(=O)(=O)c2ccc([N+](=O)[O-])cc2)cc1 (stereo not drawn) | 2.72 | 2.66 | 2.77 | 2.66 | 4.5 | 2.62 | 2.66
O=S(=O)(c1ccccc1)N1N=C2CCCCC2C1c1ccc(Cl)cc1 (stereo not drawn) | 2.67 | 2.57 | 2.62 | 2.57 | 5.4 | 2.62 | 2.62
Fc1ccc(C2NN=C3CCCCC32)cc1 (stereo not drawn) | 2.24 | 2.04 | 2.16 | 2.24 | 4 | 2.24 | 2.24
O=S(=O)(c1ccccc1)N1N=C2CCCCC2C1c1ccc(F)cc1 (stereo not drawn) | 2.71 | 2.55 | 2.6 | 2.65 | 5 | 2.65 | 2.55
O=C(O)c1cn(C2CC2)c2cc(N3CCNCC3)c(F)cc2c1=O [CIPROFLOXACIN] | 2.62 | 2.03 |  | 2.03 |  | 2.33 | 
OC(Cn1cncn1)(Cn1cncn1)c1ccc(F)cc1F [FLUCONAZOLE] |  |  | 3.16 |  |  |  | 3.16
